In ChEMBL document CHEMBL1155167, “Fluoroquinolone resistance in atypical pneumococci and oral streptococci: evidence of horizontal gene transfer of fluoroquinolone resistance determinants from Streptococcus pneumoniae” (2007):

Tests used:
Streptococcus oralis [1] = experiment: Antimicrobial activity against Streptococcus oralis HK587 with gyrA Ser114Gly, and parC Ser52Gly, Asn91Asp mutation by broth dilution method; format: functional
Summary of the method: (§1)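 Ciprofloxacin and levofloxacin MICs were determined by broth dilution following CLSI (formerly NCCLS) guidance. S. pneumoniae ATCC 6303 and ATCC 49619 served as control strains. Reference strains were S. mitis ATCC 49456 and S. oralis ATCC 10557. The clinical isolates came from patients at a Hong Kong teaching hospital.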

Streptococcus oralis [2] = experiment: Antimicrobial activity against Streptococcus oralis HK232 with gyrA Ser114Gly, and parC Ser52Gly, Asn91Asp mutation by broth dilution method; format: functional; summary of the method: as §1
Streptococcus pneumoniae [3] = experiment: Antimicrobial activity against atypical Streptococcus pneumoniae L25 with parC Lys137Asn mutation by broth dilution method
Streptococcus oralis [4] = experiment: Antimicrobial activity against Streptococcus oralis HK299 with gyrA Ser114Gly, and parC Ser52Gly, Asn91Asp mutation by broth dilution method; format: functional; summary of the method: as §1
Streptococcus oralis [5] = experiment: Antimicrobial activity against Streptococcus oralis HK386 with gyrA Ser114Gly, and parC Ser52Gly, Asn91Asp mutation by broth dilution method; format: functional; summary of the method: as §1
Streptococcus oralis [6] = experiment: Antimicrobial activity against Streptococcus oralis HK417 with gyrA Ser114Gly, and parC Ser52Gly, Asn91Asp mutation by broth dilution method; format: functional; summary of the method: as §1
Streptococcus pneumoniae [7] = experiment: Antimicrobial activity against Streptococcus pneumoniae L5 with parE Ile460Val mutation by broth dilution method
Streptococcus oralis [8] = experiment: Antimicrobial activity against Streptococcus oralis HK300 with gyrA Ser114Gly, and parC Ser52Gly, Asn91Asp mutation by broth dilution method; format: functional; summary of the method: as §1
Streptococcus oralis [9] = experiment: Antimicrobial activity against Streptococcus oralis HK51with gyrA Ser114Gly, and parC Ser52Gly, Asn91Asp mutation by broth dilution method; format: functional; summary of the method: as §1
Streptococcus pneumoniae [10] = experiment: Antimicrobial activity against atypical Streptococcus pneumoniae L10 with gyrA Ser81Phe and parC Lys197Asn mutation by broth dilution method
Streptococcus pneumoniae [11] = experiment: Antimicrobial activity against Streptococcus pneumoniae L14 with parC Lys137Asn and parE Ile460Val mutation by broth dilution method
Streptococcus pneumoniae [12] = experiment: Antimicrobial activity against Streptococcus pneumoniae L13 with parC Asp83Tyr and parE Ile460Val mutation by broth dilution method
Streptococcus mitis [13] = experiment: Antimicrobial activity against Streptococcus mitis ATCC 49456 with gyrA Ser114Gly, and parC Ser52Gly, Asn91Asp, Glu135Asp mutation by broth dilution method; format: functional; summary of the method: as §1
Streptococcus pneumoniae [14] = experiment: Antimicrobial activity against atypical Streptococcus pneumoniae L8 with parC Ser52Gly, Phe55His, Ser58Gly, Asn91Asp, Lys197Asn mutation by broth dilution method
Streptococcus viridans [15] = experiment: Antimicrobial activity against Viridans streptococcus L2 with gyrA Ser114Gly, gyrB Ser494Thr and parC Ser52Gly, Asn91Asp mutation by broth dilution method; format: functional; summary of the method: as §1
Streptococcus pneumoniae [16] = experiment: Antimicrobial activity against Streptococcus pneumoniae L24 with gyrA Ser81Phe, gyrB Ser494Thr, parC Asp83Asn, Lys137Asn and parE Ile460Val mutation by broth dilution method
Streptococcus oralis [17] = experiment: Antimicrobial activity against Streptococcus oralis HK579 with gyrA Ser114Gly, and parC Ser52Gly, Asn91Asp mutation by broth dilution method; format: functional; summary of the method: as §1
Streptococcus viridans [18] = experiment: Antimicrobial activity against Viridans streptococcus L26 gyrA Ser81Phe and parC Lys137Asn mutation by broth dilution method; format: functional; summary of the method: as §1
Streptococcus mitis [19] = experiment: Antimicrobial activity against Streptococcus mitis HK666 with gyrA Ser114Gly, and parC Ser52Gly, Asn91Asp, Glu135Asp mutation by broth dilution method; format: functional; summary of the method: as §1
Streptococcus mitis [20] = experiment: Antimicrobial activity against Streptococcus mitis HK29 with gyrA Ser114Gly, and parC Ser52Gly, Asn91Asp mutation by broth dilution method; format: functional; summary of the method: as §1
Streptococcus oralis [21] = experiment: Antimicrobial activity against Streptococcus oralis HK619 with gyrA Ser114Gly, and parC Ser52Gly, Asn91Asp mutation by broth dilution method; format: functional; summary of the method: as §1
Streptococcus mitis [22] = experiment: Antimicrobial activity against Streptococcus mitis HK135786 with gyrA Ser114Gly, and parC Ser52Gly, Asn91Asp mutation by broth dilution method; format: functional; summary of the method: as §1
Streptococcus viridans [23] = experiment: Antimicrobial activity against Viridans streptococcus L17 with gyrA Ser114Gly, gyrB Ser494Thr and parC Ser52Gly, Asn91Asp mutation by broth dilution method; format: functional; summary of the method: as §1
Streptococcus viridans [24] = experiment: Antimicrobial activity against Viridans streptococcus L7 with gyrA Ser114Gly, gyrB Ser494Thr and parC Ser52Gly, Asn91Asp mutation by broth dilution method; format: functional; summary of the method: as §1
Streptococcus mitis [25] = experiment: Antimicrobial activity against Streptococcus mitis HK680 with gyrA Ser114Gly, and parC Ser52Gly, Asn91Asp mutation by broth dilution method; format: functional; summary of the method: as §1
Streptococcus mitis [26] = experiment: Antimicrobial activity against Streptococcus mitis HK137453 with gyrA Ser114Gly, and parC Ser52Gly, Asn91Asp mutation by broth dilution method; format: functional; summary of the method: as §1
Streptococcus mitis [27] = experiment: Antimicrobial activity against Streptococcus mitis HK260 with gyrA Ser114Gly, and parC Ser52Gly, Asn91Asp mutation by broth dilution method; format: functional; summary of the method: as §1
Streptococcus pneumoniae [28] = experiment: Antimicrobial activity against atypical Streptococcus pneumoniae L1 with gyrA Ser81Phe and parC Ser79Phe, Glu96Asp, Lys197Asn mutation by broth dilution method
Streptococcus oralis [29] = experiment: Antimicrobial activity against Streptococcus oralis HK754 with gyrA Ser81Leu, Ser114Gly, gyrB Ser494Thr, parC Ser52Gly, Asp83Tyr, Asn91Asp and parE Arg447Ser mutation by broth dilution method; format: functional; summary of the method: as §1
Streptococcus pneumoniae [30] = experiment: Antimicrobial activity against atypical Streptococcus pneumoniae L27 with parC Ser52Gly, Asn91Asp, Glu135Asp mutation by broth dilution method
Streptococcus viridans [31] = experiment: Antimicrobial activity against Viridans streptococcus L19 with gyrA Ser114Gly, gyrB Ser494Thr, parC Ser52Gly, Asn91Asp and parE Ile460Val mutation by broth dilution method; format: functional; summary of the method: as §1
Streptococcus mitis [32] = experiment: Antimicrobial activity against Streptococcus mitis HK188 with gyrA Ser114Gly, and parC Ser52Gly, Asn91Asp, Glu135Asp mutation by broth dilution method; format: functional; summary of the method: as §1
Streptococcus pneumoniae [33] = experiment: Antimicrobial activity against Streptococcus pneumoniae L15 with parC Asp83Asn Lys137Asn and parE Ile460Val mutation by broth dilution method
Streptococcus mitis [34] = experiment: Antimicrobial activity against Streptococcus mitis HK125807 with gyrA Ser114Gly, and parC Ser52Gly, Asn91Asp mutation by broth dilution method; format: functional; summary of the method: as §1
Streptococcus mitis [35] = experiment: Antimicrobial activity against Streptococcus mitis HK677 with gyrA Ser81Leu, Ser114Gly, gyrB Ser494Thr, parC Ser52Gly, Asp83Tyr, Asn91Asp and parE Arg447Ser mutation by broth dilution method; format: functional; summary of the method: as §1
Streptococcus pneumoniae [36] = experiment: Antimicrobial activity against Streptococcus pneumoniae L6 with gyrA Ser81Phe, parC Lys137Asn and parE Ile460Val mutation by broth dilution method

Measured: MIC

O=C(O)c1cn(C2CC2)c2cc(N3CCNCC3)c(F)cc2c1=O [CIPROFLOXACIN]
> 32 µg/mL: Streptococcus pneumoniae [28]
16 µg/mL: Streptococcus viridans [18]
8 µg/mL: Streptococcus pneumoniae [14] | Streptococcus pneumoniae [33] | Streptococcus pneumoniae [36]
1 µg/mL: Streptococcus mitis [13] | Streptococcus mitis [32]
4 µg/mL: Streptococcus oralis [1] | Streptococcus pneumoniae [3] | Streptococcus oralis [4] | Streptococcus oralis [5] | Streptococcus pneumoniae [7] | Streptococcus oralis [8] | Streptococcus oralis [9] | Streptococcus pneumoniae [10] | Streptococcus pneumoniae [11] | Streptococcus pneumoniae [12] | Streptococcus viridans [15] | Streptococcus oralis [17] | Streptococcus mitis [20] | Streptococcus oralis [21] | Streptococcus mitis [22] | Streptococcus viridans [23] | Streptococcus viridans [24] | Streptococcus pneumoniae [30] | Streptococcus viridans [31]
2 µg/mL: Streptococcus oralis [2] | Streptococcus oralis [6] | Streptococcus mitis [19] | Streptococcus mitis [25] | Streptococcus mitis [26] | Streptococcus mitis [34]
≥ 16 µg/mL: Streptococcus pneumoniae [16]
< 0.5 µg/mL: Streptococcus mitis [27]
128 µg/mL: Streptococcus oralis [29] | Streptococcus mitis [35]
